In ChEMBL document CHEMBL1671655, “Anidulafungin is fungicidal and exerts a variety of postantifungal effects against Candida albicans, C. glabrata, C. parapsilosis, and C. krusei isolates” (2009):
In brackets after ≈: the same amount, converted by molar mass. Activity calls are given as the source filed them. No cut-off for these calls is given here. Starred links: 1 amine or outer side, 2 acyl side, 3 side chain; linkers in the order of their positions; H or OH if unused. Positions of bridges follow the written chain, without caps; N, C: chain ends. Non-standard residues stand in square brackets, D forms with d. Residues, ends and D or L forms follow the SMILES beside them. *: point of attachment. pTerphenylCO(4''-OnC5H11) = CCCCCOc1ccc(-c2ccc(-c3ccc(C(=O)*)cc3)cc2)cc1; Orn(4R-OH,5R-OH) = O=C([C@H](C[C@@H](O)[C@@H](O)N[*:3])N[*:1])[*:2]; hTyr(3S-OH,4S-OH) = N[C@H](C(=O)O)[C@H](O)[C@@H](O)c1ccc(O)cc1; Pro(3S-OH,4S-Me) = C[C@H]1CN[C@H](C(=O)O)[C@H]1O; Hyp = O=C(O)[C@@H]1C[C@@H](O)CN1

How the values were obtained:
Candida parapsilosis [1] = experiment: Increase in susceptibility to calcofluor white in Candida parapsilosis isolate 1 assessed as cell wall damage at MIC after 1 hr relative to control; type: functional, organism-based
Procedure, shortened: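 Candida given a 1-h anidulafungin pulse in MOPS-buffered RPMI 1640 (pH 7.0) at 35°C, washed three times by centrifugation, and regrown drug-free. Cells collected 8 h later, grown in YPD with 1% glucose to exponential phase, and set to OD599 0.1. Undiluted culture and 10-fold dilutions (4 µl) spotted on YPD plates with calcofluor white, then 30°C for 72 h. Triplicate; compared with no-drug cells.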

Nakaseomyces glabratus [2] = experiment: Increase in susceptibility to SDS in Candida glabrata isolate 1 assessed as cell wall damage at 16 times MIC after 1 hr relative to control; type: functional, organism-based
Procedure, shortened: (§1)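 Cells recovered 8 h after a 1-h drug exposure were grown in YPD with 1% glucose to exponential phase and adjusted to OD599 0.1. Undiluted culture and 10-fold serial dilutions were spotted onto YPD plates containing SDS (0.01 to 0.04%), then incubated 72 h at 30°C. Growth compared with unexposed control cells; triplicate.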

Candida parapsilosis [3] = experiment: Antifungal activity against Candida parapsilosis isolate A assessed as time period for bacterial growth inhibition at 4 times MIC after 1 hr drug exposure; type: functional
Procedure, shortened: (§2)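 Inoculum of about 1 x 10^5 to 5 x 10^5 CFU/ml in MOPS-buffered RPMI (pH 7.0), shaken at 35°C and exposed to drug for 1 h. Cells then washed and centrifuged three times and resuspended in drug-free warm RPMI. Samples plated on SDA at 0, 2, 4, 8, 12, 24 and 48 h, with CFU counted after 48 h at 35°C. Run twice per isolate; values are means.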

Pichia kudriavzevii [4] = experiment: Antifungal activity against Candida krusei isolate ATCC 6258 by CLSI M27-A3 broth microdilution method; type: functional
Procedure, shortened: (§3)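 CLSI M27-A3 broth microdilution in RPMI 1640 buffered to pH 7.0 with MOPS. Starting inoculum 0.5 x 10^3 to 2.5 x 10^3 cells/ml, incubated at 35°C. MIC read as the lowest concentration giving >50% growth reduction versus control. Each isolate tested on at least three occasions.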

Nakaseomyces glabratus [5] = experiment: Antifungal activity against Candida glabrata isolate 1 assessed as cell wall damage at 4 times MIC by Transmission electron microscopy; type: functional, organism-based
Procedure, shortened: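 Cells recovered 8 h after a 1-h drug exposure were grown on SDA for 24 h at 35°C. Colonies fixed at 4°C in 0.1 M cacodylate (pH 7.2) with 2% glutaraldehyde and 2% paraformaldehyde, ethanol-dehydrated and embedded in Lowicryl K4M. Thin sections examined by transmission EM.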

Candida albicans [6] = experiment: Fungicidal activity against Candida albicans isolate 2 assessed as log reduction in bacterial count at MIC after 48 hrs by time-kill analysis; type: functional; conditions: isolate 2, 48 h
Procedure, shortened: (§4)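 Isolates subcultured twice on SDA, suspended to 0.5 McFarland, giving ~1 x 10^5 to 5 x 10^5 CFU/ml in MOPS-buffered RPMI 1640 (pH 7.0) with or without drug at multiples of MIC (MIC by CLSI M27-A3). Tubes shaken at 35°C with continuous drug. Sampled at 0–48 h, diluted 10-fold and plated on SDA; CFU counted after 48 h at 35°C. Run twice per isolate; means.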

Candida albicans [7] = experiment: Antifungal activity against Candida albicans isolate 1 assessed as time period for bacterial growth inhibition at 4 times MIC after 1 hr drug exposure; type: functional; procedure, shortened: as §2
Nakaseomyces glabratus [8] = experiment: Increase in susceptibility to SDS in Candida glabrata isolate 1 assessed as cell wall damage at 4 times MIC after 1 hr relative to control; type: functional, organism-based; procedure, shortened: as §1
Nakaseomyces glabratus [9] = experiment: Antifungal activity against Candida glabrata assessed as time period for bacterial regrowth inhibition after 1 hr drug exposure; type: functional
Pichia kudriavzevii [10] = experiment: Fungicidal activity against Candida krusei isolate ATCC 6258 assessed as log reduction in bacterial count at 4 times MIC after 48 hrs by time-kill analysis; type: functional; conditions: isolate ATCC 6258, 48 h; procedure, shortened: as §4
Nakaseomyces glabratus [11] = experiment: Increase in susceptibility to calcofluor white in Candida glabrata isolate 3 assessed as cell wall damage at 4 times MIC after 1 hr relative to control; type: functional, organism-based
Procedure, shortened: (§5)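 Cells recovered 8 h after a 1-h drug exposure were grown to exponential phase in YPD with 1% glucose and adjusted to OD599 0.1. Undiluted and 10-fold serially diluted cultures were spotted onto YPD plates containing calcofluor white, then incubated at 30°C for 72 h. Growth compared with no-drug control cells; triplicate.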

Candida albicans [12] = experiment: Increase in susceptibility to SDS in Candida albicans isolate 1 assessed as cell wall damage at MIC after 1 hr relative to control; type: functional, organism-based; procedure, shortened: as §1
Candida parapsilosis [13] = experiment: Antifungal activity against Candida parapsilosis assessed as time period for bacterial regrowth inhibition after 1 hr drug exposure; type: functional
Candida parapsilosis [14] = experiment: Antifungal activity against Candida parapsilosis isolate 1 assessed as time period for bacterial growth inhibition at 4 times MIC after 1 hr drug exposure; type: functional; procedure, shortened: as §2
Nakaseomyces glabratus [15] = experiment: Fungicidal activity against Candida glabrata isolate 1 assessed as log reduction in bacterial count at 4 times MIC after 48 hrs by time-kill analysis; type: functional; conditions: isolate 1, 48 h; procedure, shortened: as §4
Nakaseomyces glabratus [16] = experiment: Increase in susceptibility to calcofluor white in Candida glabrata isolate 3 assessed as cell wall damage at 16 times MIC after 1 hr relative to control; type: functional, organism-based; procedure, shortened: as §5
Candida albicans [17] = experiment: Antifungal activity against Candida albicans ATCC 90028 by CLSI M27-A3 broth microdilution method; type: functional; procedure, shortened: as §3
Candida albicans [18] = experiment: Antifungal activity against Candida albicans by NCCLS M27A broth microdilution method; type: functional
Pichia kudriavzevii [19] = experiment: Increase in susceptibility to SDS in Candida krusei isolate ATCC 6258 assessed as cell wall damage at 16 times MIC after 1 hr relative to control; type: functional, organism-based; procedure, shortened: as §1
Candida parapsilosis [20] = experiment: Increase in susceptibility to SDS in Candida parapsilosis isolate A assessed as cell wall damage at 4 times MIC after 1 hr relative to control; type: functional, organism-based; procedure, shortened: as §1
Candida parapsilosis [21] = experiment: Antifungal activity against Candida parapsilosis isolate 1 by CLSI M27-A3 broth microdilution method; type: functional; conditions: Lodderomyces parapsilosis; procedure, shortened: as §3
Candida albicans [22] = experiment: Antifungal activity against Candida albicans isolate 1 by CLSI M27-A3 broth microdilution method; type: functional; procedure, shortened: as §3
Pichia kudriavzevii [23] = experiment: Fungicidal activity against Candida krusei isolate 1 assessed as log reduction in bacterial count at 4 times MIC after 48 hrs by time-kill analysis; type: functional; conditions: isolate 1, 48 h; procedure, shortened: as §4
Candida parapsilosis [24] = experiment: Increase in susceptibility to SDS in Candida parapsilosis isolate A assessed as cell wall damage at MIC after 1 hr relative to control; type: functional, organism-based; procedure, shortened: as §1
Candida albicans [25] = experiment: Fungicidal activity against Candida albicans isolate S assessed as log reduction in bacterial count at 16 times MIC after drug exposure for 1 hr followed by washout measured after 48 hrs in the absence of drug by PAFE study; type: functional
Procedure, shortened: (§6)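 Starting inoculum ~1 x 10^5 to 5 x 10^5 CFU/ml in MOPS-buffered RPMI 1640 (pH 7.0) with drug at multiples of the CLSI M27-A3 MIC. After 1 h at 35°C, cells washed and centrifuged three times at 1,400 x g for 10 min, then resuspended in warm drug-free RPMI. Shaken at 35°C and plated on SDA at 0–48 h; CFU counted after 48 h. Run twice per isolate; means.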

Pichia kudriavzevii [26] = experiment: Increase in susceptibility to SDS in Candida krusei isolate ATCC 6258 assessed as cell wall damage at 4 times MIC after 1 hr relative to control; type: functional, organism-based; procedure, shortened: as §1
Candida albicans [27] = experiment: Fungicidal activity against Candida albicans isolate S assessed as log reduction in bacterial count at MIC after drug exposure for 1 hr followed by washout measured after 48 hrs in the absence of drug by PAFE study; type: functional; procedure, shortened: as §6

**Q.** With `CCCCCOc1ccc(-c2ccc(-c3ccc(C(=O)N[C@H]4C[C@@H](O)[C@@H](O)NC(=O)[C@@H]5[C@@H](O)[C@@H](C)CN5C(=O)[C@H]([C@@H](C)O)NC(=O)[C@H]([C@H](O)[C@@H](O)c5ccc(O)cc5)NC(=O)[C@@H]5C[C@@H](O)CN5C(=O)[C@H]([C@@H](C)O)NC4=O)cc3)cc2)cc1` [ANIDULAFUNGIN] ({pTerphenylCO(4''-OnC5H11)}-[Orn(4R-OH,5R-OH)]T[Hyp][hTyr(3S-OH,4S-OH)]T[Pro(3S-OH,4S-Me)]; lactam 1-C) as the compound, how does the Activity (Candida parapsilosis [1]) read?
**A.** Active

**Q.** And the Activity (Nakaseomyces glabratus [2])?
**A.** Active

**Q.** And the Time (Candida parapsilosis [3])?
**A.** 8 h

**Q.** And the MIC (Pichia kudriavzevii [4])?
**A.** 0.06 µg/mL (≈ 0.0526 µM)

**Q.** What about the Activity (Nakaseomyces glabratus [5]) of the same compound?
**A.** Active

**Q.** What about the log reduction (Candida albicans [6]) of the same compound?
**A.** 0.89 log CFU/ml

**Q.** And the Time (Candida albicans [7])?
**A.** 8 h

**Q.** And the Activity (Nakaseomyces glabratus [8])?
**A.** Active

**Q.** And the Time (Nakaseomyces glabratus [9])?
**A.** >=12 hr

**Q.** What about the log reduction (Pichia kudriavzevii [10]) of the same compound?
**A.** 2.94 log CFU/ml

**Q.** What about the Activity (Nakaseomyces glabratus [11]) of the same compound?
**A.** Active

**Q.** And the Activity (Candida albicans [12])?
**A.** Active

**Q.** And the Time (Candida parapsilosis [13])?
**A.** >=12 hr

**Q.** What about the Time (Candida parapsilosis [14]) of the same compound?
**A.** 8 h

**Q.** What about the log reduction (Nakaseomyces glabratus [15]) of the same compound?
**A.** 2.77 log CFU/ml

**Q.** And the Activity (Nakaseomyces glabratus [16])?
**A.** Active

**Q.** And the MIC (Candida albicans [17])?
**A.** 0.03 µg/mL (≈ 0.0263 µM)

**Q.** What about the MIC90 (Candida albicans [18]) of the same compound?
**A.** 0.06 µg/mL (≈ 0.0526 µM)

**Q.** And the Activity (Pichia kudriavzevii [19])?
**A.** Active

**Q.** And the Activity (Candida parapsilosis [20])?
**A.** Active

**Q.** And the MIC (Candida parapsilosis [21])?
**A.** 2 µg/mL (≈ 1.75 µM)

**Q.** And the MIC (Candida albicans [22])?
**A.** 0.015 µg/mL (≈ 0.0132 µM)

**Q.** What about the log reduction (Pichia kudriavzevii [23]) of the same compound?
**A.** 2.29 log CFU/ml

**Q.** What about the Activity (Candida parapsilosis [24]) of the same compound?
**A.** Active

**Q.** What about the log reduction (Candida albicans [25]) of the same compound?
**A.** 2.52 log CFU/ml

**Q.** And the Activity (Pichia kudriavzevii [26])?
**A.** Active

**Q.** And the log reduction (Candida albicans [27])?
**A.** 1.59 log CFU/ml
